Only some compounds are listed: those with a hit (about 3.7% of all), similar ones and a draw of the others.
Redox H2O2 prof: compounds producing H2O2 with reducing agent – biochemical, NIH compound library profiling, artefact control for MLSCN library redox annotation, primary screen; 200,000 tested, 0.03% active; DTT-dependent redox cycling H2O2, phenol red/HRP absorbance; 100% = 100 µM peroxide control, 0% = buffer; activation, % at 10 µM;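 active = activation of at least 50% relative to the plate's high and low controls in the primary single-dose screen; inactive = activation below 50%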;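 note: compound incubated with DTT at 0.8 mM final as the reducing agent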
MT stabilize HCS: microtubule stabilizers in HeLa cells, primary screen, imaging, high-content imaging; HeLa tubulin immunostaining HCS, 24 h; share of cells brighter than vehicle mean+2SD; % tubulin-high responders, % at 10 µM; 200,000 tested, 0.83% active;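 active = plate Z-score above 3 for both tubulin-high and condensed-nucleus cell shares, with cell loss under 80%, at 10 µM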;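 note: anti alpha tubulin signal scored within the nucleus-defined area of each cell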
ROMK mod: ROMK potassium channel modulators, primary screen, cell-based, thallium flux, MLSMR library; Tet-inducible ROMK, thallium flux fluorescence; actives lie on both sides; B-score at 10 µM; 130,000 tested, 2% active;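 active = signal ratio slope over the read window, or its plate-corrected B-score, at least 3 SD from the plate mean, either direction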;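 note: B-score of the F/F0 ratio slope over 7 to 12 s after thallium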
Cl transport mod: KCC2 cotransporter modulators, thallium flux, primary screen, cell-based, HEK293 KCC2, FluoZin-2 fluorescence, MLSMR; Solute carrier family 12 member 5 (Homo sapiens), Q9H2X9; KCC2 cells, thallium flux FluoZin-2 fluorescence; B-score of Tl+ flux slope (higher = more flux/activation; lower = inhibition) at 10 µM; 190,000 tested, 2.2% active; AID 1456, 2008;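 active = thallium flux slope and its plate-corrected score both differing from the plate sample mean at a set confidence after two filtering rounds, in either direction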;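 note: slope of fluorescence scaled to starting intensity during 10 to 20 s after thallium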
Target sequence (Q9H2X9 whole entry, looked up): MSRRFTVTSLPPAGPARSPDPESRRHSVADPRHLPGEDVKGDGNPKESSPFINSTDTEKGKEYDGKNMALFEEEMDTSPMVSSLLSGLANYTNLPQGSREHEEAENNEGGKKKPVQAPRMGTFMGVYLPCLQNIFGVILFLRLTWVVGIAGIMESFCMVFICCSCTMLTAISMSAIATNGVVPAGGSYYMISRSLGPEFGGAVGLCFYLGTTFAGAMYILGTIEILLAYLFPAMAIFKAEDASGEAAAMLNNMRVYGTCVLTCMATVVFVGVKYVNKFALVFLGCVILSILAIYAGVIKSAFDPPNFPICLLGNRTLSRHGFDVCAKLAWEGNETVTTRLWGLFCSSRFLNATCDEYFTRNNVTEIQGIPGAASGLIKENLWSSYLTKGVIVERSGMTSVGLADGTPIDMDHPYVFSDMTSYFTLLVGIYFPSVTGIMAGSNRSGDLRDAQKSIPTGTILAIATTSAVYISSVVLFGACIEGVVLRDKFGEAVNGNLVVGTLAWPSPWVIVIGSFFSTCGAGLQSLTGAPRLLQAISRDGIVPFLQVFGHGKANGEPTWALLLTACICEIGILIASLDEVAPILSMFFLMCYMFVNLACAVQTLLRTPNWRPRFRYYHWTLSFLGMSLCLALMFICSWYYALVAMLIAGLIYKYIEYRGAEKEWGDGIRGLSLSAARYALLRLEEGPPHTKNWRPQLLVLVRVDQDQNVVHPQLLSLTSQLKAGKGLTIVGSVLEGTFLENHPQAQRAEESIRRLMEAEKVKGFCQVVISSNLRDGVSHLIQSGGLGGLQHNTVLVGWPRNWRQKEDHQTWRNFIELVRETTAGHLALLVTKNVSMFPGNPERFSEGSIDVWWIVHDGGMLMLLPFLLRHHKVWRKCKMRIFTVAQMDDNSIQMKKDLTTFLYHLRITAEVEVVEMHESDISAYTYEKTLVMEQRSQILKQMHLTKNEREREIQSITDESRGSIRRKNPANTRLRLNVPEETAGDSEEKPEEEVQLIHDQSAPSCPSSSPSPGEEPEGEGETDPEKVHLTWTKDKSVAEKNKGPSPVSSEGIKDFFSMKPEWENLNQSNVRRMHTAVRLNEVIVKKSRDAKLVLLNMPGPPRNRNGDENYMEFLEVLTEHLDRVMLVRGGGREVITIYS
b-catenin transl: modulators of beta-catenin nuclear translocation, primary screen, imaging, HeLa cells, immunofluorescence, high-content; AID 1665, 2009; nuclear translocation activity, % at 5 µM; 190,000 tested, 0.3% active;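 active = nuclear translocation activity above 50% at 5 µM, with a well cell count of 50 or more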;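 note: per-cell ratio of nuclear to cytoplasmic median beta-catenin stain intensity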
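Test system: human HeLa cells, endogenous beta-catenin. Times: 24 h compound exposure, 37°C. Measured by: beta-catenin immunofluorescence imaging with DAPI.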
ROMK hit retest: ROMK channel modulator hit retest, confirmation, cell-based, thallium flux, duplicate, resupplied hits; shares compounds with ROMK mod; normalized thallium flux (F/F0 slope) at 10 µM; 3,000 tested, 54% active; fluorescence ratio; hits give low values;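 active = Flux at 10 µM at least 3 SD below or above vehicle control mean in one or both replicates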
Of the large screens only hits and unclear results are named; the others gave an inactive call (follow-up assays come after a bar, where shown).

CC(=O)c1c(C)[nH]c(C(=O)NC(C)c2ccccc2)c1C (stereo not drawn)	none
CCOC(=O)c1nnn(-c2nonc2N)c1CSc1nnc(N)s1	none (no result: ROMK mod)
C/C(=N\NC(=O)c1ccc(NS(=O)(=O)c2cccs2)cc1)c1cccs1	none
O=C(CSCCO)Nc1ccc([N+](=O)[O-])cc1	none
O=C(O)CCCNS(=O)(=O)/C=C/c1ccccc1	none
O=C(COc1ccc(F)cc1)NN1C(=O)CSC1=S	none
CCOc1cc(/C=N/n2cnnc2)cc(Br)c1O	none (no result: ROMK mod) | ROMK hit retest inactive
CCOc1ncccc1C(=O)OCC(=O)c1ccccc1	none
O=C(ON=C1CCN(c2ccc([N+](=O)[O-])cc2)CC1)c1ccccc1	none (no result: ROMK mod) | ROMK hit retest 0.067
O=C(CSc1ccc(-c2ccco2)nn1)NC1CCCC1	none (no result: ROMK mod) | ROMK hit retest inactive
NC(=O)C1(C(N)=O)OC1c1ccc(Cl)c(Cl)c1 (stereo not drawn)	none (no result: Redox H2O2 prof, MT stabilize HCS)
N#C/C(=C\c1cn(-c2ccccc2)nc1-c1cc2ccccc2o1)c1nc2ccccc2[nH]1	ROMK mod -3.5 | ROMK hit retest 0.048
COc1ccccc1CN(Cc1cc2cc(C)cc(C)c2[nH]c1=O)Cc1nnnn1CC1CCCO1 (stereo not drawn)	ROMK mod -4.1 | ROMK hit retest 0.066
Cc1ccc2[nH]c(=O)c(CN(Cc3ccccc3)C(=S)NCCCN(C)C)cc2c1	ROMK mod -3.2 | ROMK hit retest inconclusive
Cc1onc(-c2ccccc2Cl)c1C(=O)NCc1ccccn1	none
Cc1ccccc1-n1sc2cc(F)ccc2c1=O	ROMK mod -4.7 | ROMK hit retest 0.057
Cc1cc(/C=N/NC(=O)c2ccsc2)c(C)n1-c1cnccn1	none | ROMK hit retest inactive
CC(C)OC(=O)CSc1nnc(CNc2nc(-c3ccccc3)cs2)n1C	ROMK mod -2.7 (no result: Cl transport mod) | ROMK hit retest 0.062
CC(=O)c1ccc(N2CCN(C(=O)Cn3c(=S)[nH]c4ncccc4c3=O)CC2)cc1	none
Fc1cc(NCc2ccccc2)nc(NCc2ccccc2)n1	ROMK mod -5.8 (no result: b-catenin transl) | ROMK hit retest 0.05
O=c1[nH]c(NCCCO)nc2c1C1(CCCC1)Cc1ccccc1-2	ROMK mod -3.4 | ROMK hit retest 0.057
CC(C)c1ccc(/C=N/NC(=O)c2cccc(S(=O)(=O)N3CCOCC3)c2)cc1	ROMK mod 0.8 | ROMK hit retest inactive
COc1cc(CNCCc2ccccc2)ccc1OCc1ccc(Cl)nc1	ROMK mod -3.7 | ROMK hit retest 0.057
Brc1cccc(-c2nnc3n2CCCCC3)c1	none (no result: ROMK mod)
O=C(NC(=S)N1CCOCC1)c1ccc([N+](=O)[O-])cc1	none
O=C(N/N=C/c1cn(-c2ccccc2)nc1-c1cc2ccccc2o1)c1cccnc1	none (no result: ROMK mod) | ROMK hit retest inactive
CCCCCCn1c2c(c(=N)c3c1CCC3)CCC2	none (no result: ROMK mod, Cl transport mod)
CN(C)/N=C/C=C1\CCC/C(=C\c2ccc(F)c(F)c2)C1=O	none (no result: Cl transport mod)
COc1ccccc1C(=O)N/C(=N/c1nc(C)cc(C)n1)Nc1ccccc1	none (no result: Redox H2O2 prof, MT stabilize HCS, ROMK mod)
C/C(C/C(C)=C1/SC(=S)NC1=O)=C1\SC(=S)NC1=O	none
C#CCSc1nccc(-c2nn(-c3ccc(C)cc3)ccc2=O)n1	none (no result: Cl transport mod)
O=C(c1ccc(-c2cc(Cl)ccc2Cl)o1)N1CCOCC1	ROMK mod -3.5 | ROMK hit retest 0.063
CN(C)c1ccc(/C=c2\sc3n(c2=O)CCCN=3)cc1	ROMK mod -4.4 | ROMK hit retest 0.054
Cc1ccc(NS(=O)(=O)c2cc3c4c(cccc4c2)C(=O)NC3=O)cc1	ROMK mod 1.7 | ROMK hit retest inconclusive
O=C(CNC(=O)c1cccc(F)c1)N/N=C/c1cccc([N+](=O)[O-])c1	none
CCOC(=O)Cc1csc(NC(=O)c2csc3c2CCCC3)n1	none (no result: ROMK mod) | ROMK hit retest inactive
O=C(Nc1ccc2oc(-c3cccnc3)nc2c1)c1cccnc1	ROMK mod -5.1 | ROMK hit retest inactive
CC1=Nc2ccccc2N=C(NC(=O)CN2CCN(c3ccccc3)CC2)C1c1ccccc1 (stereo not drawn)	ROMK mod 3.2 | ROMK hit retest inactive
O=S1CCCSC1c1cccnc1 (stereo not drawn)	none (no result: b-catenin transl) | ROMK hit retest inactive
CCOC(=O)N1CCN(CC(=O)Nc2ccc([N+](=O)[O-])cc2C(=O)Nc2ccccc2F)CC1	none (no result: ROMK mod)
COc1cc(C(=O)NNC(=O)c2ccc(NC(C)=O)cc2)cc(OC)c1OC	none
CCNc1ccc(S(=O)(=O)N(C)C)cc1NCC(=O)Nc1ccc(Br)cc1F	ROMK mod -3.2 | ROMK hit retest 0.062
O=C(COc1ccccc1)Nc1ccc(Cl)cn1	none
CC(C)(C)NC(=O)CN(Cc1cccs1)C(=O)C1COc2ccccc2O1 (stereo not drawn)	none (no result: ROMK mod, Cl transport mod)
CCCCNc1cc(C)nc(NCc2ccccc2)n1	MT stabilize HCS 10, ROMK mod -4.1 | ROMK hit retest 0.051
CN1c2cccc3cccc(c23)N(C)C1(C)C	none (no result: b-catenin transl)
COc1ccc(CC(=O)Nc2cccc(-c3nnc(-c4ccccc4)o3)c2)cc1OC	none (no result: ROMK mod, b-catenin transl) | ROMK hit retest 0.064
CC(=O)c1ccc(N(C(=O)c2csnn2)C(C(=O)NC(C)(C)C)c2cccs2)cc1 (stereo not drawn)	none
CNC(=O)/C(C#N)=C/c1c(N(Cc2ccccc2)Cc2ccccc2)nc2c(C)cccn2c1=O	none (no result: ROMK mod) | ROMK hit retest 0.059
C/C(Cl)=C\Cn1c(N2CCCC2)nc2c1c(=O)[nH]c(=O)n2C	none (no result: ROMK mod, Cl transport mod) | ROMK hit retest inactive
COc1ccc(-c2ccnc(-c3ccc(O)cc3)n2)cc1	ROMK mod 3.2, b-catenin transl 64 | ROMK hit retest inactive
COc1cccc(OC)c1C(=O)NC(=S)N1CCN(c2ccc(C(F)(F)F)cc2[N+](=O)[O-])CC1	none (no result: ROMK mod)
CCOc1ccc(NC(=S)NNC(=S)Nc2cccc(C(F)(F)F)c2)cc1	none (no result: Redox H2O2 prof, MT stabilize HCS, ROMK mod)
Cc1ccc(-n2ncc(Cl)c2C(=O)NC2CC2)cc1	none
COc1ccc(NS(=O)(=O)c2cc(NC(=O)C3CCCO3)ccc2N2CCCC2)cc1 (stereo not drawn)	none
O=C(N/N=C/c1ccco1)c1cc([N+](=O)[O-])cc([N+](=O)[O-])c1	none
CC(C)CCNC(=O)C(c1ccc(O)cc1)N(Cc1cccs1)C(=O)C1COc2ccccc2O1 (stereo not drawn)	ROMK mod -2.8 | ROMK hit retest 0.061
CCn1c(O)c(/C=N/N=C2CCCCC2)c2cc(C3=NNC(=O)CC3)ccc21	none (no result: Redox H2O2 prof, MT stabilize HCS, ROMK mod) | ROMK hit retest 0.067
CC1(C)Cc2c(C#N)c(SCCOc3ccccc3)nc(N3CCOCC3)c2CO1	none (no result: ROMK mod, b-catenin transl) | ROMK hit retest inconclusive
Cc1c(N=Cc2cc(Br)cc(Br)c2O)cccc1C(=O)O	ROMK mod 3.4 | ROMK hit retest 0.1
COc1ccc(/C=C/CN2CCC(CO)(Cc3ccccc3Cl)CC2)cc1	ROMK mod -1.8 | ROMK hit retest 0.063
CN(C(=O)c1ccc(OC2CCN(C(=O)c3cccnc3)CC2)cc1)C1CCCCC1	none (no result: ROMK mod)

Source: PubChem (several laboratories)
